According to ChEMBL document CHEMBL1139474, “Cellular apoptosis and cytotoxicity of phenolic compounds: a quantitative structure-activity relationship study” (J Med Chem, 2005):

How the values were obtained:
L1210 [1] = test: Activity against caspase-mediated apoptosis in mouse L1210 cells at 0.1 mM; type: functional
L1210 [2] = test: Activity against caspase-mediated apoptosis in mouse L1210 cells; type: functional
L1210 [3] = test: Cytotoxicity against mouse L1210 cells; conditions: for log(1/ID50): mouse, l1210
MCF7 = test: Cytotoxicity against human MCF7 cells
CCRF-CEM = test: Cytotoxicity against human CCRF-CEM cells
[4] = Cytotoxicity against human CEM/VLB cells
HL-60 [5] = test: Cytotoxicity against human HL60 cells; type: cell-based
Summary of the method: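 HL-60 cells grown at 37 °C in RPMI with L-glutamine and 10% FBS, then seeded at (2–5) × 10⁴ cells/mL, in duplicate, at eight or more concentrations. Compounds were diluted in unsupplemented RPMI and added 1:10. After 48 h of continuous exposure, CyQUANT GR nucleic-acid dye fluorescence was read (ex 485/em 530 nm). IC50 is the concentration giving 50% lower fluorescence than controls, taken from the dose-response curve.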

HL-60 [6] = test: Induction of DNA fragmentation in human HL60 cells after 16 hrs; type: functional, cell-based; conditions: HL-60, 16 h
L1210 [7] = test: Induction of apoptosis in mouse L1210 cells at 151 uM; type: functional
Summary of the method: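 L1210 cells at 4 × 10⁴ cells/mL were incubated with or without the phenol for 12 h at 37 °C. Caspase activity was then measured in a homogeneous fluorimetric assay: DEVD-rhodamine 110 substrate in incubation buffer was added for 2 h at 37 °C, and fluorescence was read at 521 nm with excitation at 490 nm.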

Structure (SMILES) | Activity (L1210 [1]) | log(1/ID50) (L1210 [2]) | log(1/ID50) (L1210 [3]) | log(1/ID50) (MCF7) | log(1/ID50) (CCRF-CEM) | log(1/ID50) [4] | log(1/ID50) (HL-60 [5]) | IC50 (HL-60 [6]) | IC50 (L1210 [3]; Mus musculus, L1210) | Activity (L1210 [7])
Oc1ccc(Oc2ccccc2)cc1 | <15% | 0.19 | 4.97 | 3.99 | – | – | – | – | – | –
COc1ccc(O)cc1 [MEQUINOL] | <15% | 0.02 | – | – | 4.41 | 4.36 | 3.6 | – | – | –
CCCOc1ccc(O)cc1 [1-hydroxy-4-propoxybenzene] | <15% | 0.09 | 4.85 | – | – | – | 3.7 | – | – | –
Oc1ccccc1 [PHENOL] | <15% | -0.2 | 3.27 | 2.56 | 3.27 | 2.65 | 3.05 | – | – | –
CCc1ccc(O)cc1 | <15% | – | 3.86 | 2.91 | 3.79 | 3.84 | – | – | – | –
Cc1cc(C(C)(C)C)c(O)c(C(C)(C)C)c1 [BUTYLATED HYDROXYTOLUENE] | – | 2.09 | 4.04 | – | – | – | – | 3180 µM | 91.2 µM | –
Cc1ccc(O)cc1 [p-CRESOL] | <15% | – | 3.85 | – | 3.82 | 4.05 | 3.35 | – | – | –
Cl.Nc1ccc(O)cc1 [4-AMINOPHENOL HYDROCHLORIDE] | <15% | – | 5.09 | – | 4.61 | 1.94 | 4.5 | – | – | –
CCOc1ccc(O)cc1 [1-hydroxy-4-ethoxybenzene] | <15% | – | 4.64 | 3.7 | – | – | – | – | – | –
COc1ccc(O)c(C(C)(C)C)c1.COc1ccc(O)cc1C(C)(C)C [BUTYLATED HYDROXYANISOLE] | – | 2.71 | 3.82 | – | – | – | – | 1380 µM | – | 15%
